Test results reported in ChEMBL document CHEMBL4834396, “Molecular Recognition and Imaging of Human Telomeric G-Quadruplex DNA in Live Cells: A Systematic Advancement of Thiazole Orange Scaffold To Enhance Binding Specificity and Inhibition of Gene Expression” (J Med Chem, 2021).
The source made the active and inactive calls. The calls are words filed in the database; no cut-off is given here.

Experiments:
Quadruplex DNA [1] = experiment: Stabilization of telomeric Htg24 G-quadruplex DNA (unknown origin) assessed as inhibition of DNA amplification at 20 uM by PCR analysis; assay type: nucleic-acid assay
Procedure, shortened: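 Taq polymerase stop assay: Htg24 or its non-G4 mutant template (5 μM) with 2 μM of each oligomer, […] and ligand at 0–20 μM. Cycling was 94 °C for 5 min, then 30 cycles of 94/56/72 °C at 30 s each. Products were resolved on 15% PAGE and stained with SYBR Gold.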

Quadruplex DNA [2] = experiment: Binding affinity to c-myc promoter G-quadruplex DNA Pu22 (unknown origin) assessed as equilibrium binding constant at 5 uM at 25 degreeC by […]; assay type: nucleic-acid assay
Procedure, shortened: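 Fluorescence titration: ligand 5 μM in 10 mM Tris-HCl pH 7.4 with 60 mM KCl, nucleic acid added until saturation, 25 °C. Keq from nonlinear fit of F/F0 to an independent-site model.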

Quadruplex DNA [3] = experiment: Binding affinity to telomeric Htg24 G-quadruplex DNA (unknown origin) assessed as emission wavelength at 480 to 483 nm at pH 7.4 by spectrophotometric method; assay type: nucleic-acid assay
Quadruplex DNA [4] = experiment: Binding affinity to telomeric Htg24 G-quadruplex DNA (unknown origin) assessed as fold increase in fluorescence signal at 5 uM under pH condition 7.4 by fluorescence method; assay type: nucleic-acid assay
Procedure, shortened: (§1)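 Ligand 5 μM with each nucleic acid at 15 μM in 10 mM Tris-HCl pH 7.4, 60 mM KCl; emission enhancement expressed as F/F0 against ligand without DNA.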

i-motif DNA = experiment: Binding affinity to promoter i-motif DNA (unknown origin) assessed as fluorescence signal at 5 uM under pH condition 7.4 by fluorescence method; assay type: nucleic-acid assay; procedure, shortened: as §1
Quadruplex DNA [5] = experiment: Binding affinity to telomeric Htg24 G-quadruplex DNA (unknown origin) assessed as compound-DNA complex stoichiometry ratio of 1:1 by Job's plot analysis; assay type: nucleic-acid assay
Quadruplex DNA [6] = experiment: Binding affinity to G4 quadruplex DNA in human HeLa cells assessed as increase in number of BG4 foci at 10 to 20 uM; assay type: cell-based; conditions: dose 10-20 µM
Quadruplex DNA [7] = experiment: Binding affinity to G4 quadruplex DNA in human HeLa cells assessed as BG4 foci formation at 10 to 20 uM; assay type: cell-based; conditions: dose 10-20 µM
HeLa [8] = experiment: Induction of cellular senescence in human HeLa cells assessed as positive SA-beta-Gal cells at 0.5 to 4 uM incubated for 18 days by inverted fluorescence microscopic analysis; assay type: functional, cell-based; conditions: dose 0.5-4 µM, time 18.0 day
Procedure, shortened: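 HeLa cells were exposed to compound for 18 days, with drug-containing medium replaced every three days. Cells were then fixed 15 min at room temperature and stained for β-galactosidase at 37 °C overnight. Stained cells were examined under an inverted microscope.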

[9] = Drug uptake in nucleolus of human U87 cells assessed as imaging of G-quadruplex at 5 uM for 30 mins followed by co-staining with DAPI and measured after 10 mins by confocal laser fluorescence microscopic analysis; assay type: ADME, subcellular; conditions: u-87mg atcc, 40 min
Procedure, shortened: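 Live U87 cells were co-stained with ligand (5 μM, 30 min) and DAPI (1 μM, 10 min). Confocal imaging used excitation at 402 nm for DAPI and 488 or 571 nm for the ligand.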

[10] = Drug uptake in nucleolus of human U87 cells assessed as change in fluorescence signal at 5 uM for 30 mins co-stained with DAPI for 10 mins followed by treating with RNase and measured after 30 mins by confocal laser fluorescence microscopic analysis; assay type: ADME, subcellular; conditions: u-87mg atcc, 1.167 h, time 70 min
[11] = Drug uptake in nucleolus of human U87 cells assessed as disappearance of fluorescence signal at 5 uM for 30 mins co-stained with DAPI for 10 mins followed by treating with DNase and measured after 30 mins by confocal laser fluorescence microscopic analysis; assay type: ADME, subcellular; conditions: u-87mg atcc, 1.167 h, time 70 min
PC-3 = experiment: Antiproliferative activity against human PC-3 cells assessed as reduction in cell viability […] by MTT assay; assay type: functional, cell-based
HeLa [12] = experiment: Antiproliferative activity against human HeLa cells assessed as reduction in cell viability […] by MTT assay; assay type: functional, cell-based
[13] = test system: Quadruplex DNA [UNDEFINED MUTATION]; experiment: Effect on confirmation of telomeric Htg24 G-quadruplex DNA A14G mutant (unknown origin) assessed as hybrid topology at 5 uM at pH 7.4 by circular dichroism analysis; assay type: nucleic-acid assay; conditions: Homo sapiens
Procedure, shortened: (§2)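 CD spectra recorded on G4-DNA and ligand, each at 5 μM, in 10 mM Tris-HCl, pH 7.4, with 60 mM KCl. Scan range 220–340 nm in a 1 mm quartz cuvette, 1 nm bandwidth and step, 0.5 s/point. Each spectrum is the average of three scans.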

[14] = test system: Quadruplex DNA [UNDEFINED MUTATION]; experiment: Effect on confirmation of telomeric Htg24 G-quadruplex DNA G16A mutant (unknown origin) assessed as parallel topology at 5 uM at pH 7.4 by circular dichroism analysis; assay type: nucleic-acid assay; conditions: Homo sapiens; procedure, shortened: as §2
[15] = test system: Quadruplex DNA [UNDEFINED MUTATION]; experiment: Effect on confirmation of telomeric Htg24 G-quadruplex DNA T18G mutant (unknown origin) assessed as hybrid topology at 5 uM at pH 7.4 by circular dichroism analysis; assay type: nucleic-acid assay; conditions: Homo sapiens; procedure, shortened: as §2
[16] = test system: Quadruplex DNA [UNDEFINED MUTATION]; experiment: Binding affinity to telomeric Htg24 G-quadruplex DNA G5C mutant (unknown origin) assessed as negative fluorescence signal at 5 uM under pH condition 7.4 by fluorescence titration analysis; assay type: nucleic-acid assay; conditions: Homo sapiens
Procedure, shortened: (§3)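 Ligand held at 5 μM and mixed with each Htg24 point mutant in Tris-HCl buffer containing 60 mM KCl, pH 7.4. Fluorescence was read, and the signal change was computed as (F mutant − F wild type)/F wild type.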

[17] = test system: Quadruplex DNA [UNDEFINED MUTATION]; experiment: Binding affinity to telomeric Htg24 G-quadruplex DNA G17T mutant (unknown origin) assessed as negative fluorescence signal at 5 uM under pH condition 7.4 by fluorescence titration analysis; assay type: nucleic-acid assay; conditions: Homo sapiens
Procedure, shortened: (§4)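 Ligand 5 μM mixed with wild-type or point-mutant Htg24 in Tris-HCl buffer with 60 mM KCl; signal change calculated as (F mutant − F wild type)/F wild type.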

[18] = test system: Quadruplex DNA [UNDEFINED MUTATION]; experiment: Binding affinity to telomeric Htg24 G-quadruplex DNA T18G mutant (unknown origin) assessed as negative fluorescence signal at 5 uM under pH condition 7.4 by fluorescence titration analysis; assay type: nucleic-acid assay; conditions: Homo sapiens; procedure, shortened: as §3
[19] = test system: Quadruplex DNA [UNDEFINED MUTATION]; experiment: Binding affinity to telomeric Htg24 G-quadruplex DNA A20G mutant (unknown origin) assessed as negative fluorescence signal at 5 uM under pH condition 7.4 by fluorescence titration analysis; assay type: nucleic-acid assay; conditions: Homo sapiens; procedure, shortened: as §4
[20] = test system: Quadruplex DNA [UNDEFINED MUTATION]; experiment: Binding affinity to telomeric Htg24 G-quadruplex DNA G22T mutant (unknown origin) assessed as negative fluorescence signal at 5 uM under pH condition 7.4 by fluorescence titration analysis; assay type: nucleic-acid assay; conditions: Homo sapiens; procedure, shortened: as §3
[21] = test system: Quadruplex DNA [UNDEFINED MUTATION]; experiment: Binding affinity to telomeric Htg24 G-quadruplex DNA G23C mutant (unknown origin) assessed as fluorescence signal at 5 uM under pH condition 7.4 by fluorescence titration analysis; assay type: nucleic-acid assay; conditions: Homo sapiens; procedure, shortened: as §3
[22] = test system: Quadruplex DNA [UNDEFINED MUTATION]; experiment: Binding affinity to telomeric Htg24 G-quadruplex DNA G15A mutant (unknown origin) assessed as fluorescence signal at 5 uM under pH condition 7.4 by fluorescence titration analysis; assay type: nucleic-acid assay; conditions: Homo sapiens
[23] = test system: Quadruplex DNA [UNDEFINED MUTATION]; experiment: Binding affinity to telomeric Htg24 G-quadruplex DNA G15C mutant (unknown origin) assessed as fluorescence signal at 5 uM under pH condition 7.4 by fluorescence titration analysis; assay type: nucleic-acid assay; conditions: Homo sapiens

SMILES: CN(C)c1ccc(/C=C/c2cc(/C=C3\Sc4ccccc4N3CCCN3CCOCC3)c3ccccc3[n+]2C)cc1.[I-]
- Activity (Quadruplex DNA [1]): Active
- Kb (Quadruplex DNA [2]): 309000 M⁻¹
- Activity (Quadruplex DNA [3]): 642 nm
- fold change (FC) (Quadruplex DNA [4]): 120
- fold change (FC) (i-motif DNA): 1
- Activity (Quadruplex DNA [5]): Active
- Activity (Quadruplex DNA [6]): Active
- Activity (Quadruplex DNA [7]): Active
- Activity (HeLa [8]): Active
- Drug uptake [9]: Active
- Drug uptake [10]: Not Active
- Drug uptake [11]: Active
- IC50 (PC-3): 12.8 µM
- IC50 (HeLa [12]): 16.3 µM
- Activity [13]: Active
- Activity [14]: Active
- Activity [15]: Active
- Activity [16]: Active
- Activity [17]: Active
- Activity [18]: Active
- Activity [19]: Active
- Activity [20]: Active
- Activity [21]: inactive
- Activity [22]: inactive
- Activity [23]: inactive
